Only some compounds are listed: those with a hit (about 1% of all), similar ones and a draw of the others.
B2AR ag: beta2AR agonists driving receptor internalization, primary screen, cell-based, FAP fluorogen, flow cytometry | Beta-2 adrenergic receptor (Homo sapiens), P07550 | Am2.2-beta2AR cells | response, % (test concentration not listed) | 340,000 tested, 0.43% active | AID 504454, 2011;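 active = response above a set limit, near 3 SD of response in nonfluorescent compounds, cut at about 42% in these data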
Target sequence (P07550 whole entry, looked up): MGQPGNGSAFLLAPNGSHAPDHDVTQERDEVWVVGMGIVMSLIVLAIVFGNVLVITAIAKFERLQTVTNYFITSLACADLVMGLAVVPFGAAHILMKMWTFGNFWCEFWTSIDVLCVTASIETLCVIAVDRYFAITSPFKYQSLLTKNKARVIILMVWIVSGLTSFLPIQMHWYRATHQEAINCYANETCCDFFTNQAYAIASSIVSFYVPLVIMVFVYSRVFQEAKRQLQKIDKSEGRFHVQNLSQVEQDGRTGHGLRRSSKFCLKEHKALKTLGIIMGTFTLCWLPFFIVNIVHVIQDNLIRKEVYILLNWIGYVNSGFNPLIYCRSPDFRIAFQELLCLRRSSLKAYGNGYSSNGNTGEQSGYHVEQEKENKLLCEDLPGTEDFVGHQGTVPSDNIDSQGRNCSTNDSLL
CHOP UPR activ: activators of apoptotic CHOP UPR arm, primary screen, cell-based, CHO-CHOP luciferase reporter, luminescence, uHTS. AID 449763, 2010. activation, % at 10 µM. 330,000 tested, 0.34% active. UPR activation; percent of tunicamycin response over DMSO baseline;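 active = at 10 µM dose, activation of 40% or more, normalized to positive control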
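Test system: CHO CHOP reporter cells. Input: 500 CHO-CHOP cells per well. Medium: F12 with 10% FBS. Technique: luciferase luminescence. Measure: percent activation relative to tunicamycin control. Dosing: 10 µM compound, 0.5% DMSO. Timing: 16-18 h cell attachment, then 6 h compound exposure, 37 °C.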
XBP1 UPR activ: activators of adaptive XBP1 UPR arm, primary screen, cell-based, CHO-XBP1 luciferase reporter, luminescence, uHTS. IRE1-XBP1 UPR activation; percent of tunicamycin response, DMSO as zero. activation, % at 20 µM. 330,000 tested, 0.33% active. AID 463104, 2010;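 active = versus positive control, 20 µM dose yields 30% or more activation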
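Material – CHO cell line with stable XBP1 luciferase reporter · Buffer or medium – F12 plus 10% FBS · Compound – single point, 20 µM final compound, 1% DMSO · Schedule – 16-18 h cell attachment at 37 °C, then 6 h compound exposure · Signal – Steady-Glo luminescence read · Benchmarks – high control tunicamycin 10 µg/mL final, low control DMSO vehicle only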
T cell modulator: modulators of CD8 T cell-vesicle binding, primary screen, mouse 2C CD8+ T cells, flow cytometry; 2C CD8+ T cell-vesicle binding; hits give low values; response (vesicle binding), % at 7 µM; 330,000 tested, 0.068% active; AID 2052, 2009;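 active = response, share of CD8 T cells binding vesicles, and their 90th percentile fluorescence all below set limits, cut at about 80% in these data, passing the limit was not always enough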;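 note: values below 100% mean blocked vesicle binding to the CD8+ T cells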
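Test system: purified 2C TCR transgenic mouse naive CD8+ T cells. Probe or stimulus: QL9-peptide-loaded Drosophila micro-vesicles bearing Ld, ICAM-1 and B7-1. Incubation: binding step 1.5 h, 37 °C, antibody labelling 20 min, ice. Measured by: flow cytometry of vesicle-bound cells.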
B2AR ag CP1: beta2AR agonists via receptor internalization, confirmation, cell-based, FAP fluorogen, flow cytometry, single point, cherry pick 1 | shares compounds with B2AR ag | Am2.2-beta2AR cells, FAP surface receptor; hits give low values | percent response (surface receptor), % at 10 µM | 1,100 tested, 25% active | AID 540358, 2011;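 active = surface receptor percent response at or below 58%, roughly 3 SD from nonfluorescent compounds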
B2AR FAP counter: flagged in Am2.2 fluorescence counterscreen for beta-2AR agonists. shares compounds with B2AR ag. Am2.2 cells, FAP fluorogen flow cytometry; hits give low values. calls only at 10 µM. 1,100 tested, under 10 active. AID 588765;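 active = percent response below a set limit in fluorescence channel 1 and below 50% in channel 8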
Hits are given with their value; . = inactive; / = not tested or not shown.

SMILES | B2AR ag | CHOP UPR activ | XBP1 UPR activ | T cell modulator | B2AR ag CP1 | B2AR FAP counter
CCCNc1nc(-c2ccccc2)c(C(=O)OCC)cc1C#N | 50.4 | . | . | . | . | .
O=C(COc1ccc(S(=O)(=O)N2CCOCC2)cc1)Nc1ccc(Cl)c(C(F)(F)F)c1 | . | . | . | . | . | .
CCN(CC(=O)Nc1ccccc1OC)C(=O)/C=C/c1cccs1 | . | . | . | . | / | /
COc1cc(C2C(C(=O)c3cccs3)=C(O)C(=O)N2Cc2ccco2)cc(OC)c1OC (stereo unspecified) | . | . | . | . | / | /
CCC1CCCCN1CC(=O)Nc1cc(C)nn1-c1nc(C)cc(C)n1 (stereo unspecified) | . | . | . | . | . | .
O=C(c1ccc([N+](=O)[O-])s1)N1CCN(c2ccc(C(F)(F)F)cn2)CC1 | 83.8 | . | . | . | . | .
COc1cc(C(=O)Nc2nnc(C(C)(C)C)s2)c([N+](=O)[O-])cc1OC | . | . | . | . | / | /
CN(c1ccccc1)c1ccc(/C=N/NC(=O)CC#N)cc1 | . | . | . | . | . | .
Cc1ccc(C(=O)c2ccccc2C(=O)OCC(=O)N2CCCC2)cc1 | . | . | . | . | . | .
COc1ccc(-c2cc(C(F)F)n3ncc(C(=O)N4CCc5ccccc54)c3n2)cc1 | . | . | . | . | / | /
CCN(CC(=O)Nc1sc2c(c1C#N)CCC(C)C2)Cc1nc2ccccc2c(=O)[nH]1 (stereo unspecified) | . | . | . | . | / | /
Cc1ccc(OCC(=O)Nc2ccc(-c3nc4ncccc4o3)cc2)c(C)c1 | 116.4 | . | . | . | 16.2 | .
COc1ccc(C(=O)C(c2ccccc2)N2CCOCC2)cc1 (stereo unspecified) | . | . | . | . | / | /
CC(C)(C)c1cc(=O)n2[nH]c(N)nc2n1 | . | . | . | . | / | /
COC(=O)c1ccc(CNC(=O)c2cc(COc3cncc(Cl)c3)on2)cc1 | . | . | . | . | . | .
O=C(CCCCN1CCCCC1)c1ccccc1 | . | . | . | . | / | /
Cc1ccc(C(=O)Nc2ccc(O)cc2C(=O)O)cc1C | . | . | . | . | . | .
CCOC(=O)C1=C(C)Nc2ccccc2N=C1NC(=O)Cc1ccc(Br)cc1 | . | . | . | . | / | /
CN(C)c1ccc(C(=O)OCC(=O)Nc2ccc(S(N)(=O)=O)cc2)cc1 | 47.5 | . | . | . | . | .
O=C(COc1ccc(S(=O)(=O)N2CCOCC2)cc1)Nc1ccc(Br)cc1 | . | . | . | . | . | .
Cc1ccc(CS(=O)(=O)c2nc3c(c(N(C)C)n2)CCCC3)cc1 | 73.0 | . | . | . | 27.0 | .
CCn1nc(NS(=O)(=O)c2ccccc2)c2cc3cccc(C)c3nc21 | . | . | . | . | / | .
COc1ccc(NC(=O)Cn2nnc(-c3ccc(CN4CCOCC4)cc3)n2)c(OC)c1 | . | . | . | . | . | .
CC(C)c1ccc(NC(=O)C(c2ccc3c(c2)OCO3)N2CCC3(CC2)OCCO3)cc1 (stereo unspecified) | . | . | . | . | . | .
Cc1cc(N2C(=O)CCC2=O)ccc1NC(=O)c1cccs1 | . | . | . | . | / | /
SMILES | B2AR ag | CHOP UPR activ | XBP1 UPR activ | T cell modulator | B2AR ag CP1 | B2AR FAP counter
CC1CC(C)CN(S(=O)(=O)c2ccc(C(=O)NCCCn3ccnc3)cc2)C1 (stereo unspecified) | 55.2 | . | . | . | . | .
Cc1ccc(NC(=O)CN2C(=O)/C(=C3\SC(=S)N(C4CCS(=O)(=O)C4)C3=O)c3ccccc32)cc1 (stereo unspecified) | 48.8 | / | / | / | . | .
COc1ccc2[nH]c3c(NCCC4=CCCCC4)ncnc3c2c1 | 45.2 | / | / | / | . | .
COc1ccc(C(=O)O/N=C2\C(=O)N(C)c3ccccc32)cc1 | . | . | . | . | / | /
CCOC(=O)COc1cccc2c(=O)n(CC(=O)NCCc3ccccc3)ccc12 | 43.7 | . | . | . | . | .
COc1ccc(C2C(=O)N(C3CCCCC3)CC(=O)N2CCc2ccccc2)cc1OC (stereo unspecified) | . | . | . | . | / | /
CCOc1ccc2nc(SCC(=O)N(CCOC)c3c(N)n(Cc4ccccc4)c(=O)[nH]c3=O)[nH]c2c1 | . | . | . | . | / | /
COC(=O)[C@]1(C)CCC[C@@]2(C)C3CC[C@@]4(C)C[C@]3(CCC21)CC(=O)N4 (stereo partly specified) | . | . | . | . | / | /
O=C(Cn1cc(C(F)(F)F)cc(Cl)c1=O)NCCc1ccc(Cl)cc1Cl | 55.2 | . | . | . | . | .
CN(C(=O)c1ccc(NC(=O)Cc2cccc(NC(=O)C3CCN(C(=O)C4CCCC4)CC3)c2)cc1)C1CC1 | . | / | / | / | . | .
O=[N+]([O-])c1ccc(O)c(-c2cc(C(F)(F)F)nc(-c3ccccc3)n2)c1 | 47.7 | . | . | . | . | .
O=C(OCC(=O)c1c[nH]c2ccccc12)c1ccco1 | . | . | . | . | / | /
CC(C)Oc1ccc(C(CCNCc2ccc(O)cc2)c2ccccc2)cc1 (stereo unspecified) | . | . | . | . | . | .
CC(C)Oc1ccc(C(=O)Nc2ccccc2N2CCCC2)cc1 | . | . | . | . | / | /
COC(=O)C(Cc1ccccc1)NS(=O)(=O)c1ccccc1Br (stereo unspecified) | . | . | . | . | / | /
CN(C)c1ccc(C=c2c3ccccc3n3c2c2ccccc2[n+]3C)cc1 | 49.8 | / | / | / | . | .
COc1ccc(C2C(C#N)=C(N)Oc3cc(N)ccc32)cc1 (stereo unspecified) | . | . | . | . | / | /
COc1cc(OC)cc(-c2sc3ccc(OC)cc3c2C#CC2(N)CCCCC2)c1 | . | . | . | . | / | /
CC(C)CN1CCN(Cc2cccn2-c2cccnc2)CC1CCO (stereo unspecified) | . | . | . | . | / | /
Cc1nc(S(=O)(=O)Cc2ccc(Cl)cc2)nc2c1CCC2 | . | . | . | . | / | /
COc1ccc(C=NN=C2c3ccccc3-c3ccccc32)cc1O | . | / | / | / | / | /
c1ccc(-c2nc(NCc3cccs3)c3ccccc3n2)cc1 | . | . | . | . | / | /
NC(=S)N=Nc1c(O)n(Cc2ccc(Br)cc2)c2ccccc12 | . | . | . | . | / | /
CC(=O)N1CCCc2cc(S(=O)(=O)N3CCCC(C(=O)NCc4ccccc4Cl)C3)ccc21 (stereo unspecified) | . | . | . | . | / | /
CN(C(=O)c1cc(COc2ccc(F)cc2Cl)on1)C1CCCc2ccccc21 (stereo unspecified) | . | . | . | . | / | /
COc1ccc(Br)cc1CN(C)CC(=O)Nc1cc(Cl)ccc1Cl | . | . | . | . | / | /
COc1ccc(Cl)c(NC(=O)Cn2nnc(-c3ccccc3N)n2)c1 | . | . | . | . | . | .

Screens from PubChem BioAssay.
